Source: PubChem BioAssay
Cneo AK release – Cryptococcus neoformans lysis via adenylate kinase release; actives 0.2% (n = 360,000); lysis activity, % at 15 µM; C. neoformans lysis, adenylate kinase release luminescence, 4 h; normalised: neutral wells 0, clomiphene wells 100;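 active = mean lysis activity across replicates of at least 80%, whatever share of replicates individually reach that level; inactive = mean lysis activity below 80%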
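Schedule: static 4 h at 37 °C with compound, 1 h detection; system: C. neoformans cells; benchmarks: Clomiphene as positive control; buffer or medium: fresh YPD medium; measure: luminescence rise reflecting yeast cell lysis; measured by: luminescent adenylate kinase detection reagent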
PvdQ inh – P. aeruginosa PvdQ acylase inhibition | purified PvdQ acylase, fluorescence plate reader | inhibition, % at 10 µM | actives 0.063% (n = 340,000) | AID 488965; in the data active = inhibition above about 30%, passing the limit was not always enough;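 note: 0% = vehicle neutral wells and 100% = reference inhibitor wells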
PglD inh – inhibitors of Campylobacter jejuni PglD acetyltransferase | inhibition, % at 12.5 µM | actives 0.098% (n = 360,000) | purified PglD enzyme, DTNB colorimetric CoA detection; in the data active = inhibition above about 16%, passing the limit was not always enough
miR-122 sensor – miR-122 inhibition in Huh7 cells | actives 0.3% (n = 340,000) | Huh7 miR-122 Renilla luciferase sensor, 48 h; neutral wells = 0, positive control = 100 | activation (reporter increase), % at 12.5 µM;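 active = mean replicate activation score at least 90 and every replicate individually at or above 90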;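 note: higher luciferase means less miR-122 activity so hits act as miR-122 inhibitors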
PDI turbidity – inhibitors of human protein disulfide isomerase; P07237; PDI insulin aggregation turbidity, A650, 90 min; inhibition, % at 10 µM; actives 0.052% (n = 350,000);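 active = mean inhibition across replicates of 30% or more, whatever share of single replicates reach that level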
ERp5 inh – inhibitors of human ERp5. inhibition, % at 9.99 µM. Q15084. ERp5 insulin aggregation, absorbance 650 nm, 90 min. actives 0.05% (n = 350,000);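 active = mean replicate inhibition above about 25%, with every replicate also reaching it, limit read from the data, passing the limit was not always enough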
Target sequence (Q15084 whole entry, looked up): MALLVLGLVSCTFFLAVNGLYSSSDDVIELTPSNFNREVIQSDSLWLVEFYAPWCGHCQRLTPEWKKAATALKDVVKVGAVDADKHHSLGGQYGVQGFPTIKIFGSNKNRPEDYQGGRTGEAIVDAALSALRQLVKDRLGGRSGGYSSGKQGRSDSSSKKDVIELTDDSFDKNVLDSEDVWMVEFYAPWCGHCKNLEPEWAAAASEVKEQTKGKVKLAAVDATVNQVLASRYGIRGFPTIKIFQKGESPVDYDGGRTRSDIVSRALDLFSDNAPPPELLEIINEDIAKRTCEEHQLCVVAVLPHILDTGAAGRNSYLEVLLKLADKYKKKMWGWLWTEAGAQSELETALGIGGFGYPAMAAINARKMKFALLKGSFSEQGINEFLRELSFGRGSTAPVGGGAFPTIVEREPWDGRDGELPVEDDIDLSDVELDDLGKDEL
Numbers without * were called inactive; / = no result shown; ! = not confirmed by another sample; [ ] = another dose, or the depositor's remark. An excerpt weighted towards active compounds, which were near 0.58% of everything screened.

SMILES	Cneo AK release	PvdQ inh	PglD inh	miR-122 sensor	PDI turbidity	ERp5 inh
CCCNC(=O)Nc1ccc2c(c1)C(=O)N(C)C[C@H](OC)[C@@H](C)CN(C(=O)CC)[C@@H](C)CO2	99*	/	2	-3[16.7 µM]	/	/
CCCNC(=O)NNC(=O)c1cc(-c2ccc3c(c2)OCO3)nc2ccccc12	-1	4	-3	102*	13	-2
Cc1noc(C)c1NC(=O)Nc1ccc2c(c1)C(=O)N([C@H](C)CO)C[C@@H](C)[C@H](CN(C)C(=O)Nc1ccc(F)cc1)OCCCC[C@@H](C)O2	99*	/	-4	6[16.7 µM]	/	-1
Cc1cc(NCCCn2ccnc2)n2nc(-c3ccc(Cl)cc3)cc2n1	/	35*	/	/	27	-1
CCC1(c2ccc(F)cc2)NC(=O)N(CC(=O)Nc2ccc(-c3nc4ccc(C)cc4s3)cc2)C1=O (configuration not stated)	-3	-6	-7	271*	0	/
COc1cc(C2C3=C(COC3=O)Oc3cc4c(cc32)OCO4)cc(OC)c1OC(C)=O (configuration not stated)	/	-13	/	101*	4	-2
O=C(C[C@H]1C[C@H]2c3cc(NC(=O)CC4CC4)ccc3O[C@H]2[C@@H](CO)O1)NCc1cccc(F)c1	1	/	4	0[16.7 µM]	/	-85
Cc1ccc(S(=O)(=O)N(C)C[C@H]2Oc3c(NS(=O)(=O)c4ccccc4)cccc3C(=O)N([C@H](C)CO)C[C@@H]2C)cc1	-4	/	-3	5[16.7 µM]	/	-15
Cc1ccc(-c2nc(CN(C)Cc3cccc4cnccc34)c(C)o2)s1	/	51*	/	/	24	1
C[C@@H]1CN([C@H](C)CO)C(=O)c2cccc(NC(=O)Nc3cccc4ccccc34)c2O[C@H]1CN(C)C(=O)Nc1ccc(C(F)(F)F)cc1	-1	/	1	-11[16.7 µM]	/	62*
CN1C(=O)c2cc(NC(=O)Cc3ccccc3)ccc2OC[C@@H]2O[C@@H](CC(=O)NC3CCC3)CC[C@H]21	0	/	2	-12[16.7 µM]	/	5
C[C@@H]1CN([C@@H](C)CO)C(=O)c2cc(NS(C)(=O)=O)ccc2O[C@@H](C)CCCCO[C@@H]1CN(C)C(=O)Nc1ccc(F)cc1	-2	/	0	19[16.7 µM]	/	-2
CCOc1cc(C(=S)N2CCOCC2)ccc1OC(=O)c1ccccc1	-2	-1	-5	-3	16	1
Cc1ccc(S(=O)(=O)Nc2ccccc2NS(=O)(=O)c2ccc(C)cc2)cc1	/	/	/	/	/	-6
O=S(=O)(NCCc1ccncc1)c1cc(Br)ccc1F	0	21	0	124*	0	/
C[C@H](CO)N1C[C@H](C)[C@H](CN(C)S(=O)(=O)c2cn(C)cn2)Oc2ncc(/C=C/c3ccccc3)cc2C1=O	97*!	/	2	33[16.7 µM]	/	-5
COc1ccc(S(=O)(=O)NCc2ccccc2)cc1Br	1	5	-4	192*	-1	1
CNC(=O)C[C@@H]1CC[C@@H]2[C@@H](COc3ccc(NC(=O)c4ccccc4Cl)cc3C(=O)N2C)O1	1	/	3	-3[16.7 µM]	/	2
COc1ccc(C(=O)Nc2ccc3c(c2)C(=O)N(C)C[C@@H](OC)[C@@H](C)CN[C@@H](C)CO3)cc1	4	/	2	-9[16.7 µM]	/	4
C[C@H]1CN([C@@H](C)CO)C(=O)Cc2cc(NC(=O)CCCCCC(=O)Nc3ccccc3N)ccc2O[C@H]1CN(C)Cc1ccc2c(c1)OCO2	94*	/	-32	61[16.7 µM]	/	-4
CC(O)(c1ccc(F)c(F)c1)c1nc(-c2cccc(F)c2)cs1 (configuration not stated)	0	/	2	-1	3	0
COCCCNC(=O)Cc1c(C)c2c(cc(C)c3c(C(C)(C)C)coc32)oc1=O	1	-16	-3	90*	-10	3
COc1ccccc1NS(=O)(=O)c1cc(NC(=O)CCC2CCCC2)ccc1N1CCOCC1	1	-1	-2	119*	4	0
CC(Sc1nnc(N)s1)C(=O)Nc1ccc2c(c1)OCO2 (configuration not stated)	1	13	1	/	-8	-4
COc1ccc(S(=O)(=O)N2CC[C@@H]3[C@@H](CO)N(C)c4ccc(-c5ccc(F)cc5)cc4[C@@H]32)cc1	1	/	-7	196*[16.7 µM]	/	6
SMILES	Cneo AK release	PvdQ inh	PglD inh	miR-122 sensor	PDI turbidity	ERp5 inh
O=C(Nc1ccc(S(=O)(=O)NC2CCCCC2)cc1)c1ccc(Br)o1	2	-9	5	128*	2	4
Cc1ccc(O)c(C(=O)/C=C/c2ccc3c(c2)OCCO3)c1	/	64*	/	/	3	1
C[C@H]1CN([C@@H](C)CO)C(=O)c2cc(C#CC(C)(C)O)cnc2O[C@H]1CN(C)C(=O)c1ccccc1F	3	/	-2	-2[16.7 µM]	/	3
CC(C)NC(=O)N(C)C[C@@H]1OCCCC[C@H](C)Oc2ccc(NC(=O)Cc3ccccc3)cc2C(=O)N([C@H](C)CO)C[C@@H]1C	-1	/	-2	-8[16.7 µM]	/	/
Cc1noc(C)c1S(=O)(=O)Nc1ccc2c(c1)C(=O)N([C@H](C)CO)C[C@@H](C)[C@H](CN(C)Cc1ccccc1)OCCCC[C@H](C)O2	101*	/	2	30[16.7 µM]	/	-1
COc1cccc(-c2cnc3c(c2)C(=O)N([C@@H](C)CO)C[C@H](C)[C@H](CN(C)C(=O)CN(C)C)O3)c1	-9	/	5	63[16.7 µM]	/	-2
CC(=O)N1[C@H](CO)[C@H](c2ccc(-c3ccccc3)cc2)[C@@H]1CNC(=O)C1CC1	105*	/	0	14[16.7 µM]	/	/
Cn1nc(C(=O)Nc2ccc(S(=O)(=O)NCc3ccco3)cc2)c2ccccc2c1=O	/	/	/	/	/	1
CNC[C@@H]1Oc2c(NS(=O)(=O)c3ccc(Cl)cc3)cccc2C(=O)N([C@H](C)CO)C[C@H]1C	87*	/	-2	0[16.7 µM]	/	0
COc1ccc(N(C(=O)c2ccco2)S(=O)(=O)c2cc(Cl)c(Cl)cc2Cl)cc1	/	-3	/	134*	1	/
COc1ccc(C)cc1S(=O)(=O)NC1CCCCCC1	-1	-10	0	101*	-1	-1
CNC[C@@H]1Oc2c(NS(=O)(=O)c3cccs3)cccc2C(=O)N([C@H](C)CO)C[C@@H]1C	7	/	9	-10[16.7 µM]	/	-9
O=C(CCCNC(=O)c1ccc(Cl)cc1)Nc1nccs1	87*	-9	2	/	17	-1
CCOC(=O)Nc1nc(-c2ccccc2)c(C(=O)c2ccc(Cl)cc2)s1	0	-1	0	110*	-11	/
C[C@@H]1CN([C@H](C)CO)C(=O)c2cc(NC(=O)Nc3ccc(C(F)(F)F)cc3)ccc2O[C@@H](C)CCCCO[C@H]1CN(C)S(=O)(=O)c1ccccc1	5	/	1	1[16.7 µM]	/	-6
COc1ccc(NC(=O)c2noc(C(C)C)c2[N+](=O)[O-])cc1	84*	11	4	-2	-60	-4
COc1cc(OC)c2c(-c3cccc(-c4ccc(N(C)C)cc4)c3)cc(=O)oc2c1	0	6	0	97*	5	-2
CC(C)NC(=O)N(C)C[C@H]1OCCCC[C@@H](C)Oc2ccc(NC(=O)c3ccccc3)cc2C(=O)N([C@H](C)CO)C[C@H]1C	-1	/	-1	-5[16.7 µM]	/	-1
COC(=O)C[C@@H]1CC[C@@H]2[C@H](COc3ccc(NC(=O)Nc4cc(C)cc(C)c4)cc3C(=O)N2C)O1	0	/	0	/	/	0
Cc1ccc(S(=O)(=O)Nc2ccccc2-c2ccccc2)cc1	-2	-7	4	161*	0	/
Cc1cccc(-c2ccc([C@H]3[C@H](CO)N4C(=O)CN(S(=O)(=O)c5cccc(F)c5)C[C@@H]34)cc2)c1	/	/	/	/	/	1
